According to article PMC7758955 (ACS Omega, 2020):

Assays:
COX-1 (ovine) = biological target: T1, COX-1 (ovine) (Ovis aries, UniProt P05979); assay: COX Fluorescent Inhibitor Screening Assay Kit, COX-1; type: biochemical
T1 sequence (P05979 25-600): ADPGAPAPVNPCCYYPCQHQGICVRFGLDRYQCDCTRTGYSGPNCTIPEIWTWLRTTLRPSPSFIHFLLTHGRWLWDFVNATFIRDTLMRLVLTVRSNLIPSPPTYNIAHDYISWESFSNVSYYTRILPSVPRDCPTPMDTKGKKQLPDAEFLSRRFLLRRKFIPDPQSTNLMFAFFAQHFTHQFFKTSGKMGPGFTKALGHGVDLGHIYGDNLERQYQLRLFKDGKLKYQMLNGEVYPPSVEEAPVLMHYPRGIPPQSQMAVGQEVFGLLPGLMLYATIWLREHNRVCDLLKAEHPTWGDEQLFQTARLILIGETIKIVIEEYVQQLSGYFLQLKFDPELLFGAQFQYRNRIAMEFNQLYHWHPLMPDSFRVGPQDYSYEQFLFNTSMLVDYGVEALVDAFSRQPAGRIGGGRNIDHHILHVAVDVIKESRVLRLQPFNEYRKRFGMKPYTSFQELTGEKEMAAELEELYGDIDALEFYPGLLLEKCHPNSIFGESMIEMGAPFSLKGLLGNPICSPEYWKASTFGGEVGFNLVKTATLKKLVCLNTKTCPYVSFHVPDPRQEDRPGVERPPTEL

[1] = biological target: T2, COX-2 (human recombinant) (Homo sapiens, UniProt P35354); assay: COX Fluorescent Inhibitor Screening Assay Kit, COX-2; type: biochemical
T2 sequence (P35354 18-604): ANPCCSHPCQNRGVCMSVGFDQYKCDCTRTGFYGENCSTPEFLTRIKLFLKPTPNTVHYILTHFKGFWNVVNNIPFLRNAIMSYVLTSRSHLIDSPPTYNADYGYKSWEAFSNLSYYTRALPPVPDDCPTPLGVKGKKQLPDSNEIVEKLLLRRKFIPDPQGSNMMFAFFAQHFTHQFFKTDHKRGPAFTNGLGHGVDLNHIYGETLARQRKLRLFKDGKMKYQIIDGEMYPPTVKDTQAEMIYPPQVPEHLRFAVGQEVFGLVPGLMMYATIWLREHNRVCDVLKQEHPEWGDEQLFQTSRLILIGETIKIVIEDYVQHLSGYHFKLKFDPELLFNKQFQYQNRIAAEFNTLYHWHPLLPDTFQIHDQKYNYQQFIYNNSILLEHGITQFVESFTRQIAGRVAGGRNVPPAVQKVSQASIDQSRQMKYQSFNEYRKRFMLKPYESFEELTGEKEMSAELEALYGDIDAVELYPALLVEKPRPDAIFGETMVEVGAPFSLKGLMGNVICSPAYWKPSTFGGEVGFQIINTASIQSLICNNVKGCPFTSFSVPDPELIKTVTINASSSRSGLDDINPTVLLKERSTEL

[2] = system: cryopreserved human hepatocytes; assay: Hepatocyte toxicity by WST-8 assay; type: cell-based; conditions: 200 μM, 2 h with shaking, relative to control (0.25 v/v% DMSO)
Summary of the method: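 Thawed cryopreserved human hepatocytes were kept at 37 °C in humidified 5% CO2 and seeded at 5.0 × 10^4 cells/well. Test compound was added in DMSO (final 0.25% v/v; DMSO-only control), then shaken 2 h. CCK-8 (WST-8) reagent was added for another 4 h. Absorbance was read at 450 nm (reference 600 nm), and viability was expressed relative to control.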

Structure (SMILES): O=C(O)C(F)(F)c1cc(F)ccc1Nc1c(Cl)cc(F)cc1Cl [2d]
- IC50 (COX-1 (ovine)): > 100 µM
- IC50 [1]: > 100 µM

Structure (SMILES): O=C(O)Cc1cc(F)ccc1Nc1c(Cl)cc(F)cc1Cl [1d]
- IC50 (COX-1 (ovine)): 0.73 µM
- IC50 [1]: 26 µM

Structure (SMILES): O=C(O)Cc1ccccc1Nc1c(Cl)cc(F)cc1Cl [1b]
- IC50 (COX-1 (ovine)): 0.67 µM
- IC50 [1]: 27 µM

Structure (SMILES): Fc1cc(Cl)c(Nc2ccc(F)cc2Cc2nnn[nH]2)c(Cl)c1 [3d]
- IC50 (COX-1 (ovine)): > 100 µM
- IC50 [1]: > 100 µM

Structure (SMILES): O=S(=O)(O)Cc1ccccc1Nc1c(Cl)cccc1Cl [4a]
- IC50 (COX-1 (ovine)): > 100 µM
- IC50 [1]: > 100 µM
- COX-2 inhibition (in words) ([1]; up to a concentration of 100 μM): did not inhibit COX-2

Structure (SMILES): O=C(O)C(F)(F)c1cc(F)ccc1Nc1c(Cl)cccc1Cl [2c]
- IC50 (COX-1 (ovine)): > 100 µM
- IC50 [1]: 21 µM
- COX-2 IC50 relative to that of DCF ([1]; ratio to DCF IC50): three times higher
- cytotoxicity in cryopreserved human hepatocytes (cell viability, WST-8) [2]: much weaker than that of DCF

Structure (SMILES): O=C(O)C(F)(F)c1ccccc1Nc1c(Cl)cc(F)cc1Cl [2b]
- IC50 (COX-1 (ovine)): > 100 µM
- IC50 [1]: > 100 µM
